Experimental data taken from ChEMBL document CHEMBL2010781, “2-Amidino analogs of glycine-amiloride conjugates: inhibitors of urokinase-type plasminogen activator” (Bioorg Med Chem Lett, 2012).
The source made the active and inactive calls. The rule behind the calls is not given here.

Columns and labels:
[1] = target: Tissue-type plasminogen activator (Homo sapiens, UniProt P00750); assay: Inhibition of tPA using CH3SO2-D-HHT-Gly-Arg-pNA as substrate by spectrophotometry
[2] = Inhibition of trypsin using tosyl-Gly-Pro-Lys-pNA as substrate by spectrophotometry
[3] = Cytotoxicity against human U87 cells at 250 uM after 24 hrs by lactate dehydrogenase assay; format: functional, U-87MG ATCC
Outline: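 Human U87 glioma cells seeded at ten thousand per well and exposed to drug for 24–48 h at 37°C under 5% CO2. Cell death was read as cytosolic lactate dehydrogenase released from dying cells, assayed following the kit manufacturer's protocol.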

Plasminogen = Plasminogen (Homo sapiens, UniProt P00747); assay: Inhibition of plasmin using tosyl-Gly-Pro-Lys-pNA as substrate by spectrophotometry
[4] = target: Urokinase-type plasminogen activator (Homo sapiens, UniProt P00749); assay: Inhibition of urokinase-type plasminogen activator using Glt-Gly-Arg-AMC as substrate by spectrofluorometry
U-87MG ATCC = assay: Cytotoxicity against human U87 cells by lactate dehydrogenase assay; format: functional, cell-based
Outline: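 Cytotoxicity was read as release of cytosolic LDH from dying cells, following the kit manufacturer's protocol.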

[5] = Cytotoxicity against human U87 cells at 100 uM after 72 hrs by lactate dehydrogenase assay; format: functional, U-87MG ATCC; conditions: in the assay text read “24 hrs” for “72 hrs”
Outline: (§1)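 Cell death was scored as cytosolic LDH released into the medium, using the kit manufacturer's LDH protocol.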

[6] = Cytotoxicity against human U87 cells at 250 uM after 72 hrs by lactate dehydrogenase assay; format: functional, U-87MG ATCC
Outline: as §1

Tissue-type plasminogen activator, sequence (P00750 whole entry): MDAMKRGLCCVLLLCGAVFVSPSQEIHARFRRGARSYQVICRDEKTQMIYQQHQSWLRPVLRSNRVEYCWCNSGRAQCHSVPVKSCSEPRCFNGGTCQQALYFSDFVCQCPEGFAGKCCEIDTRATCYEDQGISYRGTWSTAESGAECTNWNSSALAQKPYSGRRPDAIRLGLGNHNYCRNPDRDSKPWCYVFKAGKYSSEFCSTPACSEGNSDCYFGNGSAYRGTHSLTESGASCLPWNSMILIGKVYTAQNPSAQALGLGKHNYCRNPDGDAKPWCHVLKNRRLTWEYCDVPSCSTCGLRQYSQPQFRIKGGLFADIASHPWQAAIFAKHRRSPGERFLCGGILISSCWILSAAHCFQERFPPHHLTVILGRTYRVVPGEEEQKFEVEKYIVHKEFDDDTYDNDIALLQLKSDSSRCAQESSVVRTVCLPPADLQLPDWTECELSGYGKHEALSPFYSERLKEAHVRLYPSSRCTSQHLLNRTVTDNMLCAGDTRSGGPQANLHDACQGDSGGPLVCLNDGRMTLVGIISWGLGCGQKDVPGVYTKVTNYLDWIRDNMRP
Plasminogen, sequence (P00747 97-580 limits assumed): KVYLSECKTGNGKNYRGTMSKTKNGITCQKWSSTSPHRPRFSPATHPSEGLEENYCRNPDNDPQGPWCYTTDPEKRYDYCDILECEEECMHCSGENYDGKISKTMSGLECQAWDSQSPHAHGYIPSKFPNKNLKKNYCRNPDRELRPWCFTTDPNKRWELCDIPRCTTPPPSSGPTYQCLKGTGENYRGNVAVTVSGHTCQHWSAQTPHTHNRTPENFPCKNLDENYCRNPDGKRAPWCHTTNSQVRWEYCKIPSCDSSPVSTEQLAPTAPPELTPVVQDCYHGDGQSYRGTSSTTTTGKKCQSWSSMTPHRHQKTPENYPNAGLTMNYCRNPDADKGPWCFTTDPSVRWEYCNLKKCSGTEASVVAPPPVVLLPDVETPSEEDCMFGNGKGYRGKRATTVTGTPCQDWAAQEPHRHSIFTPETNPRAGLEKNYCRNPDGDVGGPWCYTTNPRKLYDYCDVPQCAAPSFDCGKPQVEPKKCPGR
Plasminogen, sequence (P00747 581-810 limits assumed): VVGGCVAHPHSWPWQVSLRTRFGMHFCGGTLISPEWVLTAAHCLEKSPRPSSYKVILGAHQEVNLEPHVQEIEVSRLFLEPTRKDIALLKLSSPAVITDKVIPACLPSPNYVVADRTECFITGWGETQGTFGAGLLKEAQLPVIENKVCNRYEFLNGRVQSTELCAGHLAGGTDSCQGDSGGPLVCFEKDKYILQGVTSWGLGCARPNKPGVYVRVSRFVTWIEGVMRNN

Row | Structure (SMILES) | IC50 [1] | IC50 [2] | Activity [3] | IC50 (Plasminogen) | IC50 [4] | Activity (U-87MG ATCC) | Activity [5] | Activity [6]
1 | N=C(N)NC(=O)c1nc(Cl)c(N)nc1N [AMILORIDE] | 220 µM | > 250 µM | 50% | > 250 µM | – | – | – | –
2 | N=C(NO)c1nc(Cl)c(NCC(=O)O)nc1N | > 250 µM | – | – | > 250 µM | 231 µM | – | – | –
3 | N=C(NO)c1ncc(NCC(=O)O)nc1N | > 250 µM | – | – | – | 279 µM | – | – | –
4 | N=C(N)c1nc(Cl)c(NCC(=O)O)nc1N | > 250 µM | > 250 µM | – | – | 237 µM | inactive | – | –
5 | N/C(=N\O)c1nc(Cl)c(NCC(=O)O)nc1N | – | > 250 µM | – | – | – | inactive | – | –
6 | NC(=O)c1nc(Cl)c(NCC(=O)OCc2ccccc2)nc1N | > 250 µM | > 250 µM | – | – | 69 µM | – | – | –
7 | N=C(NO)c1nc(Cl)c(NCC(=O)OCc2ccccc2)nc1N | 200 µM | – | – | > 250 µM | 74 µM | – | – | –
8 | N=C(N)NC(=O)c1nc(Cl)c(NCC(=O)O)nc1N | > 250 µM | > 250 µM | – | > 250 µM | 17 µM | inactive | – | –
9 | NC(N)=NC(=O)c1nc(Cl)c(NCC(=O)OCc2ccccc2)nc1N | > 190 µM | > 250 µM | – | > 250 µM | 3 µM | – | 50% | –
10 | N/C(=N\O)c1ncc(NCC(=O)O)nc1N | – | > 250 µM | – | – | – | inactive | – | –
11 | N/C(=N\O)c1nc(Cl)c(NCC(=O)OCc2ccccc2)nc1N | – | > 250 µM | – | – | – | inactive | – | –
12 | N=C(N)c1ncc(NCC(=O)O)nc1N | > 250 µM | > 250 µM | – | > 250 µM | 212 µM | inactive | – | –
13 | N=C(N)c1nc(Cl)c(NCC(=O)OCc2ccccc2)nc1N | 200 µM | > 250 µM | – | > 250 µM | 4 µM | – | – | 50%
14 | NC(N)=NC(=O)c1ncc(NCC(=O)O)nc1N | > 250 µM | > 250 µM | – | > 250 µM | 47 µM | inactive | – | –
